Reference: ChEMBL document CHEMBL1151781, “Selectivity of inhibitors of endocannabinoid biosynthesis evaluated by activity-based protein profiling” (Bioorg Med Chem Lett, 2008)

Target: T1, Fatty-acid amide hydrolase 1 (Mus musculus) (UniProt O08914)
T1 sequence (whole entry): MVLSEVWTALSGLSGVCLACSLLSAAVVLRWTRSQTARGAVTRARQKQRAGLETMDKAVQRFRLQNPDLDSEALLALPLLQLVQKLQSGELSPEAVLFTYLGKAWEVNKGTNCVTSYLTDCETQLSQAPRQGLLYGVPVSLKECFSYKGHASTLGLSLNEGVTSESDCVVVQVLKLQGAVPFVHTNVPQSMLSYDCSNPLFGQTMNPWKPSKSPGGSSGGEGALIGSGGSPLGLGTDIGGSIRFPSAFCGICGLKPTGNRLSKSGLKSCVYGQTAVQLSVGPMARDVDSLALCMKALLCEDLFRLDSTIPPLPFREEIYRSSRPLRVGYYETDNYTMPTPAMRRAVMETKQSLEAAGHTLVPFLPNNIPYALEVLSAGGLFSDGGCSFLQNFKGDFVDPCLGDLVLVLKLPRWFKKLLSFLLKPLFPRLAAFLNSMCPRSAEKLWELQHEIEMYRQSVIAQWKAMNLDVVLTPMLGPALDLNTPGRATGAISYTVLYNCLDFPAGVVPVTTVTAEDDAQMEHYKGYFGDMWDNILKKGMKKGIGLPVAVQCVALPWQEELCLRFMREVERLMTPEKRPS
Assay: Inhibition of FAAH in mouse brain assessed as reduction in spectral count at 50 uM treated for 30 mins by ABPP-MudPIT assay relative to control
Assay type: tissue-based
Summary of the method: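 Mouse brain proteome was treated with inhibitor at the stated single concentration, or DMSO as control, for 30 min. FP-biotin (5 μM) was then added for 120 min, followed by avidin enrichment and LC-MS (ABPP-MudPIT). Runs were in triplicate. Only hydrolases with >15 average spectral counts in control were quantified. Blockade is the percent reduction in average spectral counts versus DMSO; >60% defined a target.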

Structure (SMILES): O=C(NCCCCCCNC(=O)ON=C1CCCCC1)ON=C1CCCCC1
- inhibition: > 60%
